B1: Vitamin K-dependent gamma-carboxylase (Homo sapiens), P38435 (protein)
chain: MAVSAGSARTSPSSDKVQKDKAELISGPRQDSRIGKLLGFEWTDLSSWRRLVTLLNRPTDPASLAVFRFLFGFLMVLDIPQERGLSSLDRKYLDGLDVCRFPLLDALRPLPLDWMYLVYTIMFLGALGMMLGLCYRISCVLFLLPYWYVFLLDKTSWNNHSYLYGLLAFQLTFMDANHYWSVDGLLNAHRRNAHVPLWNYAVLRGQIFIVYFIAGVKKLDADWVEGYSMEYLSRHWLFSPFKLLLSEELTSLLVVHWGGLLLDLSAGFLLFFDVSRSIGLFFVSYFHCMNSQLFSIGMFSYVMLASSPLFCSPEWPRKLVSYCPRRLQQLLPLKAAPQPSVSCVYKRSRGKSGQKPGLRHQLGAAFTLLYLLEQLFLPYSHFLTQGYNNWTNGLYGYSWDMMVHSRSHQHVKITYRDGRTGELGYLNPGVFTQSRRWKDHADMLKQYATCLSRLLPKYNVTEPQIYFDIWVSINDRFQQRIFDPRVDIVQAAWSPFQRTSWVQPLLMDLSPWRAKLQEIKSSLDNHTEVVFIADFPGLHLENFVSEDLGNTSIQLLQGEVTVELVAEQKNQTLREGEKMQLPAGEYHKVYTTSPSPSCYMYVYVNTTELALEQDLAYLQELKEKVENGSETGPLPPELQPLLEGEVKGGPEPTPLVQTFLRRQQRLQEIERRRNTPFHERFFRFLLRKLYVFRRSFLMTCISLRNLILGRPSLEQLAQEVTYANLRPFEAVGELNPSNTDSSHSNPPESNPDPVHSEF

Experiments:
[1] = tested on: MG-63; assay: Induction of apoptosis against human MG63 cells after 72 hrs; type: functional, cell-based
Method in brief: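 MG-63 osteosarcoma cells, double thymidine block (2.5 mM, 12 h each) for S-phase synchronization. Treated 3 days at 10^-5 and 10^-6 M in DMEM. Permeabilized with 0.2% Triton X plus RNase, 37 °C for 1 h. Stained with propidium iodide 50 µg/mL, 4 °C for 20 min. DNA content by flow cytometry, 488 nm. Mean ± SD of three independent experiments.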

[2] = tested on: Vitamin K-dependent gamma-carboxylase (Mus musculus); assay: Ratio of Vmax to Km assessed as 14CO2 incorporation for 30 mins
[3] = substrate: CC(C)=CCC/C(C)=C/CC/C(C)=C/CC/C(C)=C/CC1=C(C)C(=O)c2ccccc2C1=O; assay: (§1) Activity for gamma-glutamylcarboxylase assessed as 14CO2 incorporation
Method in brief: (§2)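 Mouse liver microsomal γ-glutamylcarboxylase. Reduced (hydroquinone) vitamin K as cofactor, 8 concentrations. Fixed enzyme level with 3.6 mM FLEEL substrate. Buffer: 16 µM ProFIX19 propeptide, 1.4 mM NaH14CO3, 25 mM MOPS pH 7.0, 500 mM NaCl, 0.16% phosphatidylcholine, 0.16% CHAPS, 8 mM DTT, 0.8 M ammonium sulfate. 14CO2 incorporated into peptide over 30 min counted by scintillation. Km and Vmax from initial rates by double-reciprocal plot.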

[4] = substrate: CC1=C(C/C=C(\C)CC/C=C(\C)CC/C=C(\C)CC/C=C(\C)CO)C(=O)c2ccccc2C1=O; assay: as §1; method in brief: as §2
[5] = substrate: CC(C)=CCC/C(C)=C/CC/C(C)=C/CC/C(C)=C/CC1=C(C)C(=O)c2ccccc2C1=O; assay: (§3) Activity for gamma-glutamylcarboxylase assessed as 14CO2 incorporation for 30 mins; method in brief: as §2
[6] = substrate: CC1=C(C/C=C(\C)CC/C=C(\C)CC/C=C(\C)CC/C=C(\C)CO)C(=O)c2ccccc2C1=O; assay: as §3; method in brief: as §2

Row | Molecule | Activity [1] | also measured
1 | CC1=C(C/C=C(\C)CC/C=C(\C)C=O)C(=O)c2ccccc2C1=O | Dose-dependent effect | –
2 | CC1=C(C/C=C(\C)CC/C=C(\C)CC/C=C(\C)C=O)C(=O)c2ccccc2C1=O | Dose-dependent effect | –
3 | CC(C)=CCC/C(C)=C/CC/C(C)=C/CC/C(C)=C/CC1=C(C)C(=O)c2ccccc2C1=O | Dose-dependent effect | –
4 | CC1=C(C/C=C(\C)CC/C=C(\C)CC/C=C(\C)CO)C(=O)c2ccccc2C1=O | Dose-dependent effect | –
5 | CC1=C(C/C=C(\C)CC/C=C(\C)CO)C(=O)c2ccccc2C1=O | Dose-dependent effect | –
6 | CC(C)=CCC/C(C)=C/CC1=C(C)C(=O)c2ccccc2C1=O | Dose-dependent effect | –
7 | CC(C)=CCC/C(C)=C/CC/C(C)=C/CC1=C(C)C(=O)c2ccccc2C1=O | Dose-dependent effect | –
8 | CC1=C(C/C=C(\C)CC/C=C(\C)CC/C=C(\C)CC/C=C(\C)C=O)C(=O)c2ccccc2C1=O | Dose-dependent effect | –
9 | CC1=C(C/C=C(\C)CC/C=C(\C)CC/C=C(\C)CC/C=C(\C)CO)C(=O)c2ccccc2C1=O | Dose-dependent effect | Vmax/Km [2]: 50 pmol/microM
10 | B1 | – | Km [3]: 13.3 µM; Km [4]: 2 µM; Vmax [5]: 126 pmol; Vmax [6]: 99.9 pmol

Reference: ChEMBL document CHEMBL1143934, “Design and synthesis of biologically active analogues of vitamin K2: evaluation of their biological activities with cultured human cell lines” (Bioorg Med Chem, 2008)
